Laboratory results published in ChEMBL document CHEMBL1148707, “Inhibition of the bacterial heme oxygenases from Pseudomonas aeruginosa and Neisseria meningitidis: novel antimicrobial targets” (J Med Chem, 2007).
Calls of active or inactive are those of the source. No cut-off for these calls is given here.

Experiments:
[1] = tested on: Pseudomonas aeruginosa; test: Growth inhibition of Pseudomonas aeruginosa MPA01 at <250 uM; format: functional, organism-based
Method in brief: (§1)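 MPA01 grown 8 h at 37 °C, then diluted to OD600 0.05 in iron-restricted succinate minimal medium pH 7.0 with heme as iron source. Compound added from DMSO at 10-1500 µM. Incubated 10 h at 37 °C with aeration in 96-well format, then OD600 read.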

[2] = Binding affinity to Neisseria meningitidis heme oxygenase
Method in brief: (§2)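 Fluorescence titration of purified apoprotein (1 µM; residual biliverdin removed by chromatofocusing) in 20 mM Tris-HCl pH 7.5. Compound added at 0.05-500 µM from DMSO stock. Mean of three experiments.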

[3] = tested on: Neisseria meningitidis; test: Inhibition of Neisseria meningitidis heme oxygenase-mediated biliveridin production in Escherichia coli BL21 at 1500 uM
Method in brief: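 E. coli BL21(DE3) with leaky nm-HO expression grown overnight (16 h) in LB with 100 µg/mL ampicillin, with or without 1500 µM compound, no iron restriction. Cells lysed with 50 µM β/δ-biliverdin added as internal standard. Biliverdin extracted into chloroform, converted to dimethyl esters, analysed by HPLC. α-Biliverdin peak integrated against the standard.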

[4] = tested on: Pseudomonas aeruginosa; test: Growth inhibition of Pseudomonas aeruginosa MPA01 at >250 uM; format: functional, organism-based; method in brief: as §1
[5] = tested on: Pseudomonas aeruginosa; test: Growth inhibition of Pseudomonas aeruginosa MPA01 in presence of haemoglobin; format: functional; design: scale not given: the % may be the effect or the level left
Method in brief: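 MPA01 diluted to OD600 0.05 in succinate minimal medium pH 7.0 with 25 µM hemoglobin as sole iron source, with or without compound (DMSO). 10 h endpoint OD600 at 0-1500 µM, or hourly OD600 over 12 h at 500 µM, 37 °C with aeration. Compared with 40 µM Fe(III) pyoverdine cultures. Mean of three experiments.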

[6] = molecular target: T1, Heme oxygenase (Pseudomonas aeruginosa, UniProt O69002); test: Binding affinity to Pseudomonas aeruginosa heme oxygenase; method in brief: as §2
T1 sequence (O69002 whole entry): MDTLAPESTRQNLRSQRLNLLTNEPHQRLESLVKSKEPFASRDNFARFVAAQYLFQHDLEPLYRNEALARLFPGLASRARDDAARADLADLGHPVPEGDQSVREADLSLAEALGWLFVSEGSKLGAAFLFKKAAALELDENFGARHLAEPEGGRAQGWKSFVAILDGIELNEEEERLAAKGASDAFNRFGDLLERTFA

Structure (SMILES)	Activity [1]	Kd [2]	Activity [3]	Activity [4]	Activity [5]	Kd [6]
CN(C)c1ccc(/C=N/NC(=N)N)cc1	inactive	22.9 µM	Active	–	–	–
O=C(NNC(=O)c1ccncc1)c1ccncc1	inactive	–	inactive	–	–	–
N=C(N/N=C\c1cccnc1)N/N=C\c1cccnc1	inactive	12.2 µM	Active	–	–	–
O=C(Cc1ccc(Cl)cc1)N/N=C/c1c[nH]c2ccccc12	inactive	14.1 µM	Active	Active	40%	–
O=C(O)/C=C/C(=O)Nc1ccc(Nc2ccccc2)cc1	inactive	15.6 µM	Active	Active	40%	20.1 µM
O=C1C(O)=C/C(=N\c2ccccc2O)c2ccccc21	inactive	28.8 µM	inactive	–	–	72.8 µM
O=C(Nc1ccc(-c2cn3ccccc3n2)cc1)c1ccccc1[N+](=O)[O-]	inactive	20.9 µM	Active	–	–	6.1 µM
